Sampled rows, rich in hits. Any-hit rate of the full collection: about 7.2%.
M1 agonist – M1 muscarinic receptor agonists, primary screen, CHO-M1 cells, Fluo-4 calcium, agonist mode | Fluo-4 calcium fluorescence; active compounds read high | B-score at 10 µM | actives 3% (n = 64,000);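 active = fluorescence rise, raw or as B-score row- and column-corrected plate score, outside the 99.7% band of its plate's samples, either direction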
HEK293 NFkB inh – inhibitors of PMA/ionomycin-induced NF-kB reporter, primary screen, antigen receptor NF-kB inhibitor project, cell-based, HEK-293 luciferase reporter, luminescence. HEK-293 NF-kB luciferase reporter. inhibition, % at 3 µM. actives 0.21% (n = 62,000). AID 465, 2006;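 active = inhibition above the mean of all tested compounds plus 3 SD, cut at about 40% in these data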
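Signal: luciferase luminescence; Material: HEK-293 cells with stable firefly luciferase reporter driven by four HIV NF-kB elements; Probe or stimulus: PMA with ionomycin; Replication: tested once; Times: 1 h compound pretreatment, then 16 h stimulation at 37 °C, 5% CO2; Benchmarks: DMSO and 10 µM reference inhibitor; Evaluation: per-plate % inhibition versus controls.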
BAP1 inh – inhibitors of BAP1 deubiquitinase, primary screen, biochemical, Ub-AMC fluorescence, kinetic. AID 436, 2006. recombinant BAP1, Ub-AMC hydrolysis fluorescence kinetic; active compounds read low. Ubiquitin carboxyl-terminal hydrolase BAP1 (Homo sapiens), Q92560. actives 0.48% (n = 72,000). calls only at 20 µM;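 active = activity remaining at or below 50% of control, provided the compound also passes the data quality filters; inactive = the rest, including low values that fail the filters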
D1 allo mod – D1 CRE-luciferase signal change, two-sided – cell-based, HEK293 D1, dopamine EC30, D1 allosteric modulator project, primary screen | D(1A) dopamine receptor (Homo sapiens), P21728 | dopamine EC30 potentiation; actives deviate in either direction | actives 5.9% (n = 58,000) | AID 641, 2007 | B-score at 10 µM;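 active = luminescence count or its row- and column-corrected plate score outside the 99.7% band of the plate's sample wells, on either side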
hDAT+cocaine – changed hDAT dopamine uptake under cocaine IC80, either direction, primary screen, cocaine antagonist project, cell-based, LLC-PK1 hDAT, [14C]-dopamine uptake, MLSMR; Sodium-dependent dopamine transporter (Homo sapiens), Q01959; LLC-PK1 hDAT cells, [14C]-dopamine uptake with cocaine IC80; actives deviate in either direction; B-score at 10 µM; actives 1.3% (n = 110,000); AID 449768, 2010;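 active = Z score or B-score, a plate-position-corrected score, falls beyond the plate's 99.7% confidence bounds, in either direction; inactive = both scores lie inside the 99.7% bounds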
M1 antag – antagonists of rat M1 muscarinic receptor; Muscarinic acetylcholine receptor M1 (Rattus norvegicus), P08482; CHO-M1 cells, Fluo-4 calcium, ACh EC80 antagonist mode; active compounds read low; B-score at 10 µM; actives 3.4% (n = 64,000);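 active = calcium fluorescence response, raw or row-and-column corrected B-score, differing from the plate sample mean either way at a set confidence level, mostly lower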
Target sequence (P08482 whole entry, looked up): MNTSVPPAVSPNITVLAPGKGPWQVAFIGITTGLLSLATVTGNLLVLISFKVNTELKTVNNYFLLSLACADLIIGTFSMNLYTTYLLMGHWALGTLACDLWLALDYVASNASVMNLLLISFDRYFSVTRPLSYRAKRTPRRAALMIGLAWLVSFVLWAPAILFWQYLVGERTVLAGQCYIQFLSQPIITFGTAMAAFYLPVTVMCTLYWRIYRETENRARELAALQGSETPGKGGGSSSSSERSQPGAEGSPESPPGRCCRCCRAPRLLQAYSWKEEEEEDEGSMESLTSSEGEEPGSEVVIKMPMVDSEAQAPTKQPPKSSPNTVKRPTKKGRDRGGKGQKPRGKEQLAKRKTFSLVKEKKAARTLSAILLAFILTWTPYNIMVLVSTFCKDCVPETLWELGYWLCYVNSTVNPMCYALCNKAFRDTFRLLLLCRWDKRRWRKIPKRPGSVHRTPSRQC
BAP1 inh confirm – BAP1 deubiquitinase inhibitors, hit retest, confirmation, orthogonal assay, biochemical, Ub-ethyl ester substrate, HPLC readout. purified BAP1, Ub-ethyl ester hydrolysis; active compounds read low. actives 8% (n = 310). shares compounds with BAP1 inh. % of control activity, % at 20 µM;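 active = percent of control activity at or below 60%; inconclusive = HPLC trace unusable from injection failure or solvent front hiding peaks; inactive = the rest, plus ubiquitin peak ratio over a set limit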
Numbers stand for hits.

Results for Cn1c(=O)[nH]c(=O)c2c1nc(N1CCCCCC1)n2Cc1ccccc1 ?
BAP1 inh: inactive

How did Cc1ccc(Cn2ncc3c(N4CCN(c5ccccc5C)CC4)ncnc32)cc1 do in these assays?
M1 agonist: inactive; HEK293 NFkB inh: inactive; BAP1 inh: active; D1 allo mod: inactive; hDAT+cocaine: inactive; M1 antag: inactive; BAP1 inh confirm: inactive

How did CCCC(c1nnnn1CC(=O)OCC)N(Cc1cc2c(C)cc(C)cc2[nH]c1=O)C1CCCC1 (stereo not given) do in these assays?
M1 agonist: inactive; HEK293 NFkB inh: inactive; BAP1 inh: active; D1 allo mod: inactive; hDAT+cocaine: inactive; M1 antag: inactive; BAP1 inh confirm: inactive

What do the screens show for `Cc1ccccc1-c1nnc(NC(=O)c2cc3ccccc3oc2=O)s1`?
hDAT+cocaine: inactive

What do the screens show for `CC1=C(C(=O)OCC(C)C)C(c2cccc(Cl)c2)NC(=O)N1` (stereo not given)?
BAP1 inh: inactive

What do the screens show for `CCCCOc1ccc(-c2nnn(C(C)(C)C(=O)OC)n2)cc1`?
M1 agonist: inactive; HEK293 NFkB inh: inactive; BAP1 inh: inactive; D1 allo mod: inactive; hDAT+cocaine: inactive; M1 antag: 1.5

Results for Cc1cccc(C)c1NC(=O)Cn1nnc(-c2ccc(N3CCOCC3)cc2)n1 ?
M1 agonist: inactive; HEK293 NFkB inh: inactive; BAP1 inh: active; D1 allo mod: inactive; hDAT+cocaine: inactive; M1 antag: inactive; BAP1 inh confirm: inactive

Results for COc1ccc2oc(=O)c(C(=O)N3CCN(c4ccccc4)CC3)cc2c1 ?
M1 agonist: inactive; HEK293 NFkB inh: inactive; BAP1 inh: inactive; D1 allo mod: inactive; hDAT+cocaine: 3.4; M1 antag: inactive

What do the screens show for `CN1C[C@H](C(=O)NC2(C)OC3(O)[C@@H]4CCCN4C(=O)[C@H](Cc4ccccc4)N3C2=O)CC2c3cccc4[nH]cc(c34)C[C@H]21` (stereo not given in full)?
hDAT+cocaine: 4

How did CCOC(=O)c1c(C)oc2c1cc(O)c1ccccc12 do in these assays?
M1 agonist: inactive; HEK293 NFkB inh: inactive; BAP1 inh: active; D1 allo mod: inactive; hDAT+cocaine: inactive; M1 antag: inactive; BAP1 inh confirm: inactive

What do the screens show for `CCOc1ccc(C(=O)Nc2nc(-c3ccc(CC)cc3)cs2)cc1`?
BAP1 inh: inactive

What do the screens show for `O=C(Nc1nnc(-c2ccco2)s1)C1CCN(S(=O)(=O)c2ccc(Cl)cc2)CC1`?
M1 agonist: inactive; HEK293 NFkB inh: inactive; BAP1 inh: active; D1 allo mod: inactive; hDAT+cocaine: inactive; M1 antag: inactive; BAP1 inh confirm: inconclusive

How did O=C(CCn1ccnc1)c1ccc(Br)cc1 do in these assays?
BAP1 inh: inactive

How did CCOC(=O)c1c(NC(=O)c2nn(CC)cc2Br)c(C#N)nn1-c1ccccc1 do in these assays?
M1 agonist: inactive; HEK293 NFkB inh: inactive; BAP1 inh: active; D1 allo mod: inactive; hDAT+cocaine: inactive; M1 antag: inactive; BAP1 inh confirm: inactive

Results for CCOC(=O)C1=C(C)N=C2SCCC(=O)N2C1C=Cc1ccccc1 (stereo not given) ?
BAP1 inh: inactive

Results for COc1ccc(-c2[nH]ncc2-c2cnc(C)s2)c(O)c1 ?
M1 agonist: inactive; HEK293 NFkB inh: inactive; BAP1 inh: inactive; D1 allo mod: inactive; hDAT+cocaine: inactive; M1 antag: inactive

Results for CCCCN(C)C(=O)CCC(=O)Nc1ccc2nc(N3CCOCC3)cc(C)c2c1 ?
M1 agonist: inactive; HEK293 NFkB inh: inactive; D1 allo mod: inactive; hDAT+cocaine: inactive; M1 antag: inactive

Results for Cc1cccc(-c2cc3nc4c(c(N5CCOCC5)n3n2)CCCC4)c1 ?
M1 agonist: inactive; HEK293 NFkB inh: inactive; BAP1 inh: active; D1 allo mod: inactive; hDAT+cocaine: inactive; M1 antag: inactive; BAP1 inh confirm: inactive

How did CC(C)Oc1ccc(C2C3=C(CC(C)(C)CC3=O)Nc3ccccc3N2C(=O)C(F)(F)F)cc1 (stereo not given) do in these assays?
BAP1 inh: inactive

How did N#Cc1cc(-c2ccccc2)nn1-c1ccccc1 do in these assays?
M1 agonist: inactive; HEK293 NFkB inh: inactive; BAP1 inh: active; D1 allo mod: inactive; hDAT+cocaine: inactive; M1 antag: inactive; BAP1 inh confirm: inactive

Results for CCCc1ccc(Oc2cn[nH]c2-c2ccc(O)cc2O)cc1 ?
M1 agonist: inactive; HEK293 NFkB inh: inactive; BAP1 inh: inactive; D1 allo mod: -4.9; hDAT+cocaine: inactive; M1 antag: inactive

How did O=C(NCc1ccc2c(c1)OCO2)c1cc(-c2ccccc2Cl)on1 do in these assays?
hDAT+cocaine: inactive

What do the screens show for `Cc1ccc(Cn2ncc3c(N4CCOCC4)ncnc32)cc1`?
M1 agonist: inactive; BAP1 inh: inactive; hDAT+cocaine: inactive; M1 antag: inactive

What do the screens show for `CCCCCn1c(Sc2ccccc2)nc2c1c(=O)[nH]c(=O)n2C`?
hDAT+cocaine: inactive

What do the screens show for `COc1ccc2oc(=Nc3ccccc3C)c(C(=O)NC(C)=O)cc2c1`?
BAP1 inh: inactive

How did O=C(NCc1ccccc1)c1c[nH]c2ccc(S(=O)(=O)Nc3ccc4c(c3)OCCO4)cc2c1=O do in these assays?
M1 agonist: inactive; HEK293 NFkB inh: inactive; BAP1 inh: active; D1 allo mod: inactive; hDAT+cocaine: inactive; M1 antag: inactive; BAP1 inh confirm: inconclusive

Results for CCSCCOC(=O)C1=C(C)NC2=C(C(=O)CC(C)(C)C2)C1c1ccccc1F (stereo not given) ?
BAP1 inh: inactive

Results for Cc1ccc(-c2noc(COc3ccc4c(c3)OCO4)n2)cc1 ?
hDAT+cocaine: inactive

How did O=C(COc1ccc(Cl)cc1)Nc1nnc(-c2ccc3c(c2)CCCC3)o1 do in these assays?
M1 agonist: inactive; HEK293 NFkB inh: inactive; BAP1 inh: active; D1 allo mod: inactive; hDAT+cocaine: inactive; M1 antag: inactive; BAP1 inh confirm: inactive

How did COc1ccc(/C=N/NC(=O)c2ccn[nH]2)cc1COc1ccc(Cl)cc1 do in these assays?
hDAT+cocaine: inactive
